Reference: article PMC11812941 (CPT: Pharmacometrics & Systems Pharmacology, 2024)
Like-named read-outs stand apart in the source and are kept apart here.

Key:
[1] = system: patients with GA secondary to AMD (GA lesion area, study eye); assay: Dose-response model of GA lesion area, pooled FILLY, OAKS and DERBY data; type: in vivo, human; conditions: point estimate
Summary of the method: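 Study eyes were randomized 2:2:1:1 to a 100 μL intravitreal injection of test compound 15 mg monthly or EOM, or sham monthly or EOM, for ≤24 months. GA lesion area was measured by fundus autofluorescence. A linear-with-time disease progression model with covariates was built from sham and untreated fellow eyes. Step-function drug effects per regimen were fitted in NONMEM.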

[2] = Prevalence of serum antidrug antibodies in FILLY, OAKS and DERBY; type: in vivo, human; conditions: detectable at baseline or at any time during the study
[3] = cited from earlier work
[4] = cited from earlier work; remark: listed apart in the source
[5] = system: patients with GA secondary to AMD (GA lesion area); conditions: phase II FILLY, cited from earlier work
[6] = system: patients with GA secondary to AMD (GA lesion area); conditions: phase III OAKS and DERBY combined, cited from earlier work

Q: For pegcetacoplan, which “model-predicted rate of disease progression (GA lesion growth rate) relative to sham” value ([1]; pegcetacoplan 15 mg intravitreal EOM, 95% CI 0.78, 0.87) is on record?
A: Its value is 0.83 fold.

Q: What about the “model-predicted rate of disease progression (GA lesion growth rate) relative to sham” value ([1]; pegcetacoplan 15 mg intravitreal monthly, 95% CI 0.75, 0.84) of the same substance?
A: Its value is 0.80 fold.

Q: And the “prevalence of serum antidrug antibodies against the PEG moiety” value [2]?
A: Its value is 67%.

Q: What about the “prevalence of serum antidrug antibodies against the peptide moiety” value [2] of the same substance?
A: The value was 5%.

Q: What about the “model-predicted steady-state serum maximal concentration, geometric mean” value ([3]; patients with GA, 15 mg intravitreal EOM, CV 58.1%) of the same substance?
A: Its value is 1.5 µg/mL.

Q: And the “accumulation from first dose to steady-state, ratio of geometric mean exposure” value ([3]; serum or vitreous humor)?
A: Its value is 1.10–1.50.

Q: What about the “average exposure relative to reference body weight 70 kg” value ([4]; 5th percentile of body weight (53 kg), higher, 90% CI 1.16-1.23) of the same substance?
A: The value was 1.20 fold.

Q: And the “average exposure relative to reference body weight 70 kg” value ([4]; 95th percentile of body weight (94 kg), lower, 90% CI 0.800-0.853)?
A: The value was 0.827 fold.

Q: And the “effective elimination half-life, median (interquartile range)” value ([4]; patients with paroxysmal nocturnal hemoglobinuria)?
A: Its value is 8.6 (6.9–11.0) days.

Q: And the “clearance, predicted geometric mean” value ([4]; population PK model, 11 clinical studies, CV 30%)?
A: The value was 0.36 L/day.

Q: What about the “reduction in GA lesion area growth compared with sham treatment” value (“reduction in GA lesion area growth” for short) ([5]; EOM) of the same substance?
A: Its value is 20%.

Q: What about the “reduction in GA lesion area growth” value ([5]; monthly) of the same substance?
A: The value was 29%.

Q: What about the “reduction in GA lesion area growth” value ([6]; EOM) of the same substance?
A: Its value is 24%.

Q: What about the “reduction in GA lesion area growth” value ([6]; monthly) of the same substance?
A: Its value is 30%.
